# Published values pooled from the literature.
# Compare with care: the assays were run in different laboratories.
# Target: Mitogen-activated protein kinase 7 (MAPK7, Homo sapiens, UniProt Q13164)
Compound,test,conditions,remaining binding [%]
COc1ccc2c(O[C@@H]3C[C@H]4C(=O)N[C@]5(C(=O)O)CC5/C=C\CCCCC[C@H](NC(=O)OC5CCCC5)C(=O)N4C3)cc(-c3csc(NC(=O)C(C)C)n3)nc2c1C (some centres unmarked),"cell-free assay, competition with immobilised ligand",1 µM,100
C[C@@H](c1ccc(-n2cnc3c(N)ncnc32)cc1)N1CCc2nn(C)c(Cc3ccccc3)c2C1=O,"binding, competition with immobilised ligand",0.1 µM,89
O=C(NCCCN1CCOCC1)c1ccc(Nc2ncc(Cl)c(-c3ccc(Cl)s3)n2)cc1,"binding, competition with immobilised ligand",1 µM,28
c1cnn2ncc(-c3ccnc(N4CCC45COC5)n3)c2c1,binding,1 µM,87
C=CC(=O)N1CCC(C(=O)NCC(=O)N2CCN(c3nc(-c4cnc(N)nc4C(F)F)nc(N4CCOCC4)n3)CC2)CC1,"binding, competition with immobilised ligand",1 µM,100
CNC(=O)[C@@H]1CC[C@@H](n2c(-c3ccc4cnccc4c3)nc3ccc(C(=O)NCc4cccc(C(N)=O)c4)cc32)C1,"binding, competition with immobilised ligand",1 µM,100
N[C@H]1CCN(c2nccc(-c3cnn4ncccc34)n2)C1,binding,1 µM,100
COc1cnc(Nc2cccc(S(N)(=O)=O)c2)nc1N1CCN(c2ccccc2)CC1,"binding, competition with immobilised ligand",1 µM,100
CN(C)c1ncc(F)c(-c2cnn3ncccc23)n1,binding,1 µM,99
CN(c1ccnc(CNc2nc(Nc3ccc4c(c3)CC(=O)N4)ncc2C(F)(F)F)n1)S(C)(=O)=O,"cell-free assay, competition with immobilised ligand",1 µM,78
O=C(NCC1CCOCC1)c1n[nH]cc1NC(=O)c1c(F)cccc1F,"binding, competition with immobilised ligand",1 µM,90
O=C(NS(=O)(=O)c1ccc(NCC2CCOCC2)c([N+](=O)[O-])c1)c1ccc(N2CCN(Cc3ccc(C(F)(F)F)cc3-c3ccc(Cl)cc3)CC2)cc1Oc1cnc2[nH]ccc2c1,"cell-free assay, competition with immobilised ligand",1 µM,100
COc1ncc2cc3ccccc3nc2c1C#N,"cell-free assay, competition with immobilised ligand",5 µM,100
COc1cc(C(=O)N2CCC(N3CCN(C)CC3)CC2)ccc1Nc1ncc2c(n1)N(C)c1ccccc1C(=O)N2C,"binding, competition with immobilised ligand",10 µM,0.05
O=C(c1ccc(Nc2ncc(Cl)c(-c3cc4ccccc4s3)n2)cc1)N1CCC(N2CCCC2)CC1,"binding, competition with immobilised ligand",1 µM,60
C[C@H]1CCN(c2nccc(-c3cnn4ncccc34)n2)C1,binding,1 µM,93
c1cncc(-c2cccc(Nc3nccc(NC4CCCCC4)n3)c2)c1,"binding, competition with immobilised ligand",10 µM,92
CN([C@@H]1CCc2c(CC(=O)O)c3ccccc3n2C1)S(=O)(=O)c1ccc(F)cc1,"cell-free assay, competition with immobilised ligand",1 µM,100
O=C(c1ccc(Nc2ncc(Cl)c(-c3ccc(Cl)s3)n2)cc1)N1CCC(N2CCCC2)CC1,"binding, competition with immobilised ligand",1 µM,7.1
CN([C@@H]1CCc2c(CC(=O)O)c3cc(S(C)(=O)=O)ccc3n2C1)S(=O)(=O)c1ccc(F)cc1,"cell-free assay, competition with immobilised ligand",1 µM,96
CC1CCCN1c1nccc(-c2cnn3ncccc23)n1 (centres unmarked),binding,1 µM,100
C[C@@]1(Cc2ccc(C#N)cc2)C(=O)N(c2cc(Cl)cc(Cl)c2)c2ncc(C(=O)NC3(c4nc(C5CCC5)no4)CC3)n21,"cell-free assay, competition with immobilised ligand",1 µM,100
CN(C)c1nccc(-c2cnc3ncccn23)n1,binding,1 µM,92
